According to ChEMBL document CHEMBL1128172, “Structure-activity relationships of cyclic pentapeptide endothelin A receptor antagonists” (J Med Chem, 1995):
≈ marks a conversion by molar mass, not a printed value. Where a SMILES comes first, the peptide text is derived from it.

Experiments:
Endothelin-1 receptor [1] = target: T1, Endothelin-1 receptor (Sus scrofa, UniProt Q29010); experiment: Inhibitory effect against porcine Endothelin A receptor
T1 sequence (Q29010 whole entry): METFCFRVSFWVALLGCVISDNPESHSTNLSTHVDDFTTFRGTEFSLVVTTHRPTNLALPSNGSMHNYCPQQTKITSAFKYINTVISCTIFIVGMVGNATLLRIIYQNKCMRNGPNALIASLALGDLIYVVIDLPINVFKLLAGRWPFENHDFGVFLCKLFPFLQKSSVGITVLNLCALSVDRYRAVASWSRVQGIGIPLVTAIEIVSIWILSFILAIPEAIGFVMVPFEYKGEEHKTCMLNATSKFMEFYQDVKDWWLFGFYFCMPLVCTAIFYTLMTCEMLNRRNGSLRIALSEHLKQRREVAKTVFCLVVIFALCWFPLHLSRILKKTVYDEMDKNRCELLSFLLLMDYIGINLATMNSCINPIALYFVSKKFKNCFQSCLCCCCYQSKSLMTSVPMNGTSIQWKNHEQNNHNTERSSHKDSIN
Outline: (§1)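 [125I]ET-1 displacement from porcine aortic smooth muscle membranes, which are rich in ETA receptors. The IC50 is taken at the high-affinity sites and averaged over more than three independent experiments. The protocol follows an earlier report.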

[2] = target: T2, Endothelin receptor type B (Sus scrofa, UniProt P35463); experiment: Inhibitory effect against porcine Endothelin B receptor
T2 sequence (P35463 whole entry): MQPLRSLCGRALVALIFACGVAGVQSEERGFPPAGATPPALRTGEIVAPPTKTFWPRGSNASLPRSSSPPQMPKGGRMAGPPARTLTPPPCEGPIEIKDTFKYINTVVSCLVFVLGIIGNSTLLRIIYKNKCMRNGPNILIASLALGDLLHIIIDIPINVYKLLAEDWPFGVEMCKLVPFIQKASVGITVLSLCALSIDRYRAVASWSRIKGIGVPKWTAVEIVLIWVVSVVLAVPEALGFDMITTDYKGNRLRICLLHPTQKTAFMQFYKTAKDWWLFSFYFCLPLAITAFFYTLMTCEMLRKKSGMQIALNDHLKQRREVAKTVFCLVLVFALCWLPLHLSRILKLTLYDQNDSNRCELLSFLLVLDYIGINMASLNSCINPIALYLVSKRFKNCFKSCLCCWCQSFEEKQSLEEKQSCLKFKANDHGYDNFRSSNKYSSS

Endothelin-1 receptor [3] = target: T3, Endothelin-1 receptor (Homo sapiens, UniProt P25101); experiment: Inhibitory effect against Human Endothelin A receptor
T3 sequence (P25101 whole entry): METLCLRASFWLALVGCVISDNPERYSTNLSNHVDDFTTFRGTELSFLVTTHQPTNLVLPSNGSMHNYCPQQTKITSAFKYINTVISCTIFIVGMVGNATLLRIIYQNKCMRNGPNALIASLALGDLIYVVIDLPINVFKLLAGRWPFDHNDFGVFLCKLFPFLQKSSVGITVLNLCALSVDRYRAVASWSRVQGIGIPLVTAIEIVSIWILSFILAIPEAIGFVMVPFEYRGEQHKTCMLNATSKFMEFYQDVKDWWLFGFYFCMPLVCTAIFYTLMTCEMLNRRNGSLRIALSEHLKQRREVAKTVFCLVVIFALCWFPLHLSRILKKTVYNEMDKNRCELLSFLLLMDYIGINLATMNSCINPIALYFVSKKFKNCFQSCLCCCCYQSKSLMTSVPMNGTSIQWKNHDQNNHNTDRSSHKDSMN
Outline: (§2)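 Competition binding of 12 pM [125I]ET-1 to membranes from human neuroblastoma SK-N-MC cells (ETA) or Girardi heart cells (ETB), with increasing test compound, in 50 mM Tris/HCl pH 7.4 with protease inhibitors, 1 mM EDTA and 0.3% BSA. Incubated 4 h at 25 °C, filtered, washed, gamma-counted. Nonspecific binding defined with 0.2 μM ET-1. Values are the average of two independent experiments.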

Endothelin-1 receptor [4] = target: T1, Endothelin-1 receptor; experiment: The compound was tested for binding inhibitory activity against Endothelin A receptor from porcine aortic smooth muscle membranes.
[5] = Solubility in saline; type: physicochemical; conditions: saline; read-out: S
Outline: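 Measured on the sodium salts, dissolved in saline.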

[6] = target: T4, Endothelin receptor type B (Homo sapiens, UniProt P24530); experiment: Inhibitory effect against Human Endothelin B receptor
T4 sequence (P24530 whole entry): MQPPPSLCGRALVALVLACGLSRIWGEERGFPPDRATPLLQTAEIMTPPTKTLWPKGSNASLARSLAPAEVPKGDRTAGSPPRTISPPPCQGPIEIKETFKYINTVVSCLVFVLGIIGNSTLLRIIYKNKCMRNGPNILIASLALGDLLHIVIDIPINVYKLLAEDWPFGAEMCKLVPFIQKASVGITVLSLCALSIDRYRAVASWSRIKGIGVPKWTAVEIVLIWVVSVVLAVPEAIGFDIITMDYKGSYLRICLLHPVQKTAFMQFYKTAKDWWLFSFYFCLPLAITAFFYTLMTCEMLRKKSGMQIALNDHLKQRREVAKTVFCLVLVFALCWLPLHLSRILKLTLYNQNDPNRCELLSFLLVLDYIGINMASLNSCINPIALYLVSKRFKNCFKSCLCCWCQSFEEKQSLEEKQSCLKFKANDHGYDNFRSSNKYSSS

Sus scrofa = organism: Sus scrofa; experiment: Anti vasoconstriction activity was evaluated in isolated porcine coronary arteries; type: functional; conditions: read-out: pA2 (converted)
Endothelin-1 receptor [7] = target: T1, Endothelin-1 receptor; experiment: Inhibitory effect against porcine ET-A receptor; outline: as §1
Endothelin-1 receptor [8] = target: T3, Endothelin-1 receptor; experiment: Inhibitory effect against Human ET-A receptor; outline: as §2

IC50 (Endothelin-1 receptor [1]) [µM] | IC50 [2] [µM] | IC50 (Endothelin-1 receptor [3]) [µM] | IC50 max (Endothelin-1 receptor [4]) [µM] | solubility [5] [µg/mL] | IC50 [6] [µM] | IC50 (Endothelin-1 receptor [7]) [µM] | IC50 (Endothelin-1 receptor [8]) [µM] | Compound | Kb (Sus scrofa) [µM]
1.4 | > 100 | 0.59 | 1.4 | 210 (≈ 0.343 mM) | > 100 | – | – | CC[C@H](C)[C@H]1NC(=O)[C@H](C)NC(=O)[C@@H](CCC(=O)O)NC(=O)[C@@H](Cc2c[nH]c3ccccc23)NC(=O)[C@H](CC(C)C)NC1=O (HELM PEPTIDE1{A.[CC[C@H](C)[C@@H](N[*:1])C(=O)[*:2]].L.[dW].[dE]}$PEPTIDE1,PEPTIDE1,1:R1-5:R2$$$V2.0) | –
– | 4.8 | – | 0.004 | > 100000 | 21 | 0.004 | 0.0034 | CC(C)C[C@@H]1NC(=O)[C@@H](C2CCCC2)NC(=O)[C@@H]2CCCN2C(=O)[C@@H](CC(=O)O)NC(=O)[C@@H](Cc2c[nH]c3ccccc23)NC1=O (single isomer, unassigned) | 0.0316
0.021 | 30 | 0.03 | 0.021 | > 10000 | > 100 | – | – | CC(C)C[C@@H]1NC(=O)[C@@H](C(C)C)NC(=O)[C@@H]2CCCN2C(=O)[C@@H](CS(=O)(=O)O)NC(=O)[C@@H](Cc2c[nH]c3ccccc23)NC1=O (single isomer, unassigned) | 0.0398
– | 19 | – | 0.003 | 4000 (≈ 6.15 mM) | 55 | 0.003 | 0.0012 | CC(C)C[C@@H]1NC(=O)[C@@H](c2cccs2)NC(=O)[C@@H]2CCCN2C(=O)[C@@H](CC(=O)O)NC(=O)[C@@H](Cc2c[nH]c3ccccc23)NC1=O (single isomer, unassigned) | 0.00794
